Entries after “also recorded” stand apart in the source; their conditions may differ. No end group written: not given here.
How the values were obtained:
[1] = target: HSF2BP bound to BRME1-M (complex formed beforehand) (human) (UniProt O75031); assay: ITC
HSF2BP [2] = target: T1, HSF2BP (Homo sapiens, UniProt O75031); assay: ITC, BRME1 peptides versus full-length HSF2BP; format: binding
T1 sequence (O75031 1-334): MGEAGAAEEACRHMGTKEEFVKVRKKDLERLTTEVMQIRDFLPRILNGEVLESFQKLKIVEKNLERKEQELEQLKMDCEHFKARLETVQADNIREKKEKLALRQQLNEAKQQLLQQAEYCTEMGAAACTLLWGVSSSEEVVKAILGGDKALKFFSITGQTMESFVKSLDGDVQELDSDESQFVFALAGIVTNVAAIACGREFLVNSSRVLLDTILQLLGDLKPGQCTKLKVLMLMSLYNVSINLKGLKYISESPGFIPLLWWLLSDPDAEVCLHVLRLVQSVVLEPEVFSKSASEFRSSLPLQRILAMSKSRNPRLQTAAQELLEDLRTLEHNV
Outline: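 Full-length HSF2BP was His-tagged and bacterially expressed (IPTG, 20°C overnight), TEV-cleaved and SEC-purified. Synthetic BRME1 peptides: N, residues 578–601; M, 602–641; C, 649–668. In 25 mM tris pH 7.5, 250 mM NaCl, 5 mM β-mercaptoethanol at 293 and 303 K, 8–13 μM HSF2BP in the cell was titrated with 80–130 μM peptide. Injections of 10 μl every 210 s; first 2-μl injection discarded. Run in duplicate, fitted for stoichiometry, constants and thermodynamics.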

[3] = system: interstrand crosslink repair (pICL) in Xenopus egg extract; assay: Cisplatin interstrand crosslink repair in Xenopus egg extract; format: biochemical; conditions: HSF2BP 0.45 μM, peptide 1.35 μM
[4] = system: HR intermediates (X-arc) of pICL in Xenopus egg extract; format: biochemical; conditions: HSF2BP 0.45 μM, peptide 1.35 μM
HSF2BP helix α1 = target: T2, HSF2BP helix α1 (Homo sapiens, UniProt O75031); assay: ITC, BRME1-M versus HSF2BP helix α1 peptide; format: binding
T2 sequence (O75031 19-50 limits assumed): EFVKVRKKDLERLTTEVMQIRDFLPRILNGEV

HSF2BP + BRCA2-HBD = target: T3, HSF2BP + BRCA2-HBD (Homo sapiens, UniProt O75031+P51587); assay: ITC, BRME1-M versus HSF2BP bound to BRCA2-HBD; format: binding; conditions: 293 K
T3 sequence (O75031 1-334): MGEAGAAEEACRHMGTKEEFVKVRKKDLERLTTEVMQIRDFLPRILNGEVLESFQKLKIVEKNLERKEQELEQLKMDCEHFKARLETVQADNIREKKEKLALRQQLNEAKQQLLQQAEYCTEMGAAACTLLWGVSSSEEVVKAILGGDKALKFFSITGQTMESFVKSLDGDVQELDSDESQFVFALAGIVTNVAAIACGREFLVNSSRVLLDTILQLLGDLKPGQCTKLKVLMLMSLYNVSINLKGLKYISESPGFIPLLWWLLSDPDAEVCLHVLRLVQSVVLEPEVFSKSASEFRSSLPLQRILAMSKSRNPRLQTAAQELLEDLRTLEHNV
T3 sequence (P51587 2291-2342 C2332T partner limits assumed): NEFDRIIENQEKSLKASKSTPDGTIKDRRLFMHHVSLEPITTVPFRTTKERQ

HSF2BP [5] = target: T1, HSF2BP; assay: Mass photometry; format: physicochemical; conditions: 25-100 nM
HSF2BP [6] = target: T1, HSF2BP; assay: Scanning force microscopy; format: physicochemical
Outline: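 HSF2BP was diluted 10,000-fold to 12 nM in 25 mM tris-HCl pH 7.5, 250 mM NaCl, 5 mM β-mercaptoethanol. It was deposited for 30 s on freshly cleaved mica, rinsed with water, dried under filtered air, and imaged in air by SFM. Particle volume distributions were obtained by kernel density analysis.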

[7] = system: complex formed by HSF2BP and BRCA2-HBD; assay: Negative-staining EM of ring-shaped HSF2BP-BRCA2-HBD complex; format: binding, human; conditions: 2:1 mix of HSF2BP and BRCA2-HBD
endogenous Xenopus BRCA2 = assay: BRCA2 degradation during interstrand crosslink repair in Xenopus egg extract; format: biochemical; conditions: HSF2BP 0.45 μM, peptide 1.35 μM; 5 to 120 min
HSF2BP + BRME1-M = target: T4, HSF2BP + BRME1-M (Homo sapiens, UniProt O75031+Q0VDD7); assay: ITC, BRCA2 fragments versus HSF2BP bound to BRME1-M; format: binding; conditions: 293 K
T4 sequence (O75031 1-334): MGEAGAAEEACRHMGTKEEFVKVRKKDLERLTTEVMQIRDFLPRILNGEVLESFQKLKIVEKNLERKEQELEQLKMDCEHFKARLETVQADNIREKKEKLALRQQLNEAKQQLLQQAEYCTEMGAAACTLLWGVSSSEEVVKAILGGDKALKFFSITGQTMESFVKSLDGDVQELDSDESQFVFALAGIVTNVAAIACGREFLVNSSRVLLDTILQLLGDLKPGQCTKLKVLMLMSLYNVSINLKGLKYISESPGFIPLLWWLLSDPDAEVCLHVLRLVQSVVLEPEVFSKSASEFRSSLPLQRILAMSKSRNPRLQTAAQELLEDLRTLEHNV
T4 sequence (Q0VDD7 602-641 partner limits assumed): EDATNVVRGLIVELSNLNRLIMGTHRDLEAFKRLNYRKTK

HeLa cells = format: cell-based, human; conditions: HeLa stably producing the protein; MMC, cisplatin, talazoparib
Outline: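 HeLa cells in DMEM with 10% fetal calf serum were stably co-transfected (PiggyBac) with GFP-HSF2BP and/or Flag-BRME1 variants, then selected with puromycin (1.5 μg/ml) and G418 (800 μg/ml) for 8 days; mixed populations were used. Seeded 100–1000 cells/well in technical duplicates, drugs added next day: MMC 2 h, cisplatin or talazoparib overnight. Coomassie-stained colonies counted on day 10.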

SEC-MALS = target: the molecule itself; assay: SEC-MALS
crystal structure = target: the molecule itself; assay: crystal structure
[8] = SFM on mica, in air, HSF2BP at 12 nM

BRCA2 fragment 2213–2342 (from UniProt P51587 2213-2342) (domain or fragment)
dH [1]: -45.6 kJ/mol

BRME1-C: synthetic peptide, human BRME1 residues 649 to 668 (PYPSKGPGNIPRGDPPWREL)
binding to HSF2BP, in words (HSF2BP [2]; 30°C): does not bind HSF2BP | effect on interstrand crosslink repair, in words [3]: no such effect | effect on HR repair intermediates, in words [4]: no such effect

EDATNVVRGLVIELSNLNRLIMGTHRDLEAFKRLNYRKTK [BRME1-M]
ΔG (HSF2BP [2]; 293 K): -44.4 kJ/mol | ΔH (HSF2BP [2]; 293 K): -23.8 kJ/mol | ─TΔS (HSF2BP [2]; 293 K): -20.5 kJ/mol | ΔG (HSF2BP [2]; 303 K): -44.8 kJ/mol | ΔH (HSF2BP [2]; 303 K): -34.3 kJ/mol | ─TΔS (HSF2BP [2]; 303 K): -10.5 kJ/mol | ΔH (HSF2BP helix α1; 293 K): -5.02 kJ/mol | ─TΔS (HSF2BP helix α1; 293 K): -37.7 kJ/mol | ΔH (HSF2BP helix α1; 303 K): -31.8 kJ/mol | ─TΔS (HSF2BP helix α1; 303 K): -12.1 kJ/mol | ΔG (HSF2BP + BRCA2-HBD; first of two lines): -41.8 kJ/mol | ΔH (HSF2BP + BRCA2-HBD; first of two lines): -18.4 kJ/mol | ─TΔS (HSF2BP + BRCA2-HBD; first of two lines): -23.4 kJ/mol | ΔH (HSF2BP + BRCA2-HBD; second of two lines): -24.3 kJ/mol | ─TΔS (HSF2BP + BRCA2-HBD; second of two lines): -18.4 kJ/mol | effect on / state of HSF2BP oligomers, in words (HSF2BP [5]): the HSF2BP tetramer is dissociated into dimers; also recorded: disassembles the 24-nucleotide oligomer complexes, yielding to a mix between octamers, tetramers, and dimers; also recorded: caused disassembly of the ring-shaped complex and enrichment in double-octamers, octamers, and tetramers | effect on HSF2BP-BRCA2-HBD oligomers, in words (HSF2BP [6]; SFM, HSF2BP:BRME1-M = 1:1): complete disappearance of the 24-nucleotide oligomer population | effect on ring-shaped complexes, in words [7]: near-complete disappearance of the large ring-shape complexes | effect on interstrand crosslink repair, in words [3]: reverted the inhibitory effect of HSF2BP on the interstrand crosslink repair reaction | effect on HR repair intermediates, in words [4]: specifically suppressed the reduction in the formation of HR repair intermediates | effect on HSF2BP-induced BRCA2 degradation, in words (endogenous Xenopus BRCA2): completely abolished

B1: armadillo domain: HSF2BP armadillo domain alone (E122-V334) (protein)
chain: EMGAAACTLLWGVSSSEEVVKAILGGDKALKFFSITGQTMESFVKSLDGDVQELDSDESQFVFALAGIVTNVAAIACGREFLVNSSRVLLDTILQLLGDLKPGQCTKLKVLMLMSLYNVSINLKGLKYISESPGFIPLLWWLLSDPDAEVCLHVLRLVQSVVLEPEVFSKSASEFRSSLPLQRILAMSKSRNPRLQTAAQELLEDLRTLEHNV
particle volume, larger peak (HSF2BP [6]; [8]): ~90 nm^3 | particle volume, smaller peak (HSF2BP [6]; [8]): ~35 nm^3

B2: BRCA2_2213–2342: BRCA2 fragment 2213–2342 (protein, UniProt P51587 2213-2342, looked up, fragment)
chain: STYSKDSENYFETEAVEIAKAFMEDDELTDSKLPSHATHSLFTCPENEEMVLSNSRIGKRRGEPLILVGEPSIKRNLLNEFDRIIENQEKSLKASKSTPDGTIKDRRLFMHHVSLEPITCVPFRTTKERQ
ΔH (HSF2BP + BRME1-M): -45.6 kJ/mol | ─TΔS (HSF2BP + BRME1-M): -7.11 kJ/mol | Kd (HSF2BP + BRME1-M; pH 7.5, 10 μM complex in cell, 55 to 60 μM BRCA2 fragment in syringe): 7.8 nM

B3: HSF2BP H80A-R84A (natural protein, human, UniProt O75031 1-334, looked up)
chain: MGEAGAAEEACRHMGTKEEFVKVRKKDLERLTTEVMQIRDFLPRILNGEVLESFQKLKIVEKNLERKEQELEQLKMDCEAFKAALETVQADNIREKKEKLALRQQLNEAKQQLLQQAEYCTEMGAAACTLLWGVSSSEEVVKAILGGDKALKFFSITGQTMESFVKSLDGDVQELDSDESQFVFALAGIVTNVAAIACGREFLVNSSRVLLDTILQLLGDLKPGQCTKLKVLMLMSLYNVSINLKGLKYISESPGFIPLLWWLLSDPDAEVCLHVLRLVQSVVLEPEVFSKSASEFRSSLPLQRILAMSKSRNPRLQTAAQELLEDLRTLEHNV
effect on cell resistance to DNA damage, in words (HeLa cells): compromised cell survival as HSF2BP wild type | stoichiometry N (SEC-MALS): 8

B4: C78A-C120S-C128A (protein, UniProt O75031 1-334, looked up, variant C78A C120S C128A)
Heat shock factor 2-binding …: MGEAGAAEEACRHMGTKEEFVKVRKKDLERLTTEVMQIRDFLPRILNGEVLESFQKLKIVEKNLERKEQELEQLKMDAEHFKARLETVQADNIREKKEKLALRQQLNEAKQQLLQQAEYSTEMGAAAATLLWGVSSSEEVVKAILGGDKALKFFSITGQTMESFVKSLDGDVQELDSDESQFVFALAGIVTNVAAIACGREFLVNSSRVLLDTILQLLGDLKPGQCTKLKVLMLMSLYNVSINLKGLKYISESPGFIPLLWWLLSDPDAEVCLHVLRLVQSVVLEPEVFSKSASEFRSSLPLQRILAMSKSRNPRLQTAAQELLEDLRTLEHNV
effect on cell resistance to DNA damage, in words (HeLa cells): sensitized HeLa cells less than the wild-type protein

B5: BRME1: Flag-BRME1 stably produced in HeLa cells (protein, UniProt Q0VDD7 1-668, looked up)
Break repair meiotic …: MTKRKKLRTSGEGLCPPKPLKNPRLGDFYGDPQSSMLGCLHHPEEPEGKLGPVPSTQQHGEEPGKAVSSSPDEETGSPCRLLRQPEKEPAPLPPSQNSFGRFVPQFAKSRKTVTRKEEMKDEDRGSGAFSLETIAESSAQSPGCQLLVETLGVPLQEATELGDPTQADSARPEQSSQSPVQAVPGSGDSQPDDPPDRGTGLSASQRASQDHLSEQGADDSKPETDRVPGDGGQKEHLPSIDSEGEKPDRGAPQEGGAQRTAGAGLPGGPQEEGDGVPCTPASAPTSGPAPGLGPASWCLEPGSVAQGSPDPQQTPSRMGREGEGTHSSLGCSSLGMVVIADLSTDPTELEERALEVAGPDGQASAISPASPRRKAADGGHRRALPGCTSLTGETTGESGEAGQDGKPPGDVLVGPTASLALAPGSGESMMGAGDSGHASPDTGPCVNQKQEPGPAQEEAELGGQNLERDLEGFRVSPQASVVLEHREIADDPLQEPGAQQGIPDTTSELAGQRDHLPHSADQGTWADSLAVELDFLLDSQIQDALDASDFEAPPEQLFPSGNKPGPCWPGPSSHANGDPVAVAKAQPRTFVGIQASEASRMEDATNVVRGLIVELSNLNRLIMGTHRDLEAFKRLNYRKTKLGGKAPLPYPSKGPGNIPRGDPPWREL
modifications: Flag tag
effect on cell resistance to DNA damage, in words (HeLa cells): cancels the disruptive effect of HSF2BP on cancer cell resistance to DNA damage; also recorded: no effect on the cell sensitivity to DNA damage; also recorded: completely abolished the sensitization induced by HSF2BP

EFVKVRKKDLERLTTEVMQIRDFLPRILNGEV (peptide, UniProt O75031 19-50, looked up) [HSF2BP helix α1 peptide (residues 19 to 50)]
stoichiometry N (crystal structure): 4

From publication PMC10610910 (Science Advances, 2023)
